Results on one compound are retold here after ChEMBL document CHEMBL4680238, “Novel octapeptide-DTX prodrugs targeting MMP-7 as effective agents for the treatment of colorectal cancer with lower systemic toxicity” (Eur J Med Chem, 2020).

As usually defined, the MRT inf is the average time that molecules of a dose stay in the body. As usually defined, the IC50 is the point on the concentration scale where inhibition reaches its midpoint. By AUC(0-inf) is commonly meant total exposure, with the tail of the curve extrapolated. What is called MRT is the average time that molecules of a dose stay in the body. A word on the half-life: it is the time in which the quantity being followed falls by half. As usually defined, the LD50 is the dose expected to kill half of the subjects tested.

The nature of data set [1]: Drug uptake in BALB/c nude mouse xenografted with human HCT-116 cells assessed as drug level in spleen at 5 mg/kg, iv measured up to 24 hrs by LC-MS/MS analysis. The data set is classed as ADME, organism-based. The settings on record: in vivo. In outline:
(§1)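 Male BALB/c nude mice bearing s.c. HCT116 tumours (200-300 mm3), 20 per group. Single tail-vein dose of 5 mg/kg. Five mice per group killed at 0.5, 4, 8 and 24 h and heart-perfused with PBS. Tissues homogenized in saline (4 µL/mg) and precipitated with methanol containing paclitaxel internal standard. Prodrug, released DTX and free DTX measured by LC-MS/MS.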

Data set [2] in a line: MRT (0 to infinity) in Sprague-Dawley rat at 5 mg/kg, iv measured up to 72 hrs by LC-MS/MS analysis. The settings on record: in vivo. The data set is classed as ADME, organism-based. Summed up: (§2)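 Male SD rats (180-200 g), fasted 12 h with free water, n = 3 per group. Single tail-vein dose of 5 mg/kg in 0.5% DMSO/5% castor oil/5% ethanol/89.5% saline. Retro-orbital blood drawn 0.083-72 h with heparin. Plasma protein-precipitated with methanol containing paclitaxel internal standard, then analysed by LC-MS/MS. Parameters from non-compartmental analysis, mean ± SD. For the DTX group, parameters were calculated after converting dose to the molar equivalent of the prodrug.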

Data set [3] deals with SW-620. Nature of the data set: Cytotoxicity against human SW-620 cells assessed as reduction in cell viability after 72 hrs by MTT assay. The data set is classed as functional, cell-based. The settings on record: SW-620, 72 h. Summed up:
(§3)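 Cells seeded at 5000/well and precultured 1 day. HCT116 grown in McCoy's 5A + 10% FBS; SW620 and HEK293 in DMEM + 10% FBS; CCD18Co in DMEM + 15% FBS. Compounds from 0.1 M DMSO stocks were tested at 10^-10 to 10^-4 mol/L in sixplicate: HCT116 and HEK293 for 48 h, SW620 and CCD18Co for 72 h, at 37 °C, 5% CO2. MTT (5 mg/mL) added for 4 h, then A570 read; IC50 estimated.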
(Tetrazolium dyes change colour on reduction, which living cells bring about.)

Data set [4] is described as follows: Toxicity in BALB/c nude mouse xenografted with human HCT-116 cells assessed as reduction in body weight at 23.4 mg/kg, ip administered once for every 7 days for 14 days relative to control. It counts as organism-based. Details: scale not given: the % may be the effect or the level left; call rule not given here. The settings on record: in vivo, 336 h, time 14 day. In outline: (§4)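 HCT116 s.c. xenografts in male BALB/c nude mice, n = 6 per group. Dosing was ip once every 7 days for 2 weeks in DMSO/castor oil/ethanol/saline; vehicle controls got solvent. Body weight recorded every other day or every three days. Weight loss taken at day 14. Mean ± SD.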

The nature of data set [5]: Toxicity in BALB/c nude mouse xenografted with human HCT-116 cells assessed as reduction in body weight at 5.85 mg/kg, ip administered once for every 7 days for 14 days relative to control. Further details: scale not given: the % may be the effect or the level left. It counts as organism-based. The settings on record: in vivo, 336 h, time 14 day. In outline: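 HCT116 cells (2 × 10^6 in 0.2 mL PBS) inoculated subcutaneously into male BALB/c nude mice; at mean tumor volume 100-200 mm3, randomized, six mice per group. Dosed intraperitoneally once every 7 days in DMSO (0.5%)/castor oil (5%)/ethanol (5%)/saline (89.5%), 0.1 mL per 10 g; vehicle controls received solvent. Body weight monitored every other day or three days; mice weighed on day 14.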
A general note: Xenograft models place foreign cells or tissue in a host animal.

Data set [6] deals with HEK293. Nature of the data set: Cytotoxicity against HEK293 cells assessed as reduction in cell viability after 48 hrs by MTT assay. To be noted: Homo sapiens, HEK293, 48 h. It counts as cell-based. In outline: as §3
The nature of data set [7]: AUC (0 to infinity) in Sprague-Dawley rat at 5 mg/kg, iv measured up to 72 hrs by LC-MS/MS analysis. The settings on record: Sprague-Dawley, in vivo. It counts as ADME, organism-based. Details: route intravenous, dose 5 mg/kg, time <=72. Summed up: as §2
Data set [8] concerns SW-620. Kind of data set: Potency index, ratio of 4FDT IC50 to test compound IC50 for Cytotoxicity against human SW-620 cells. It counts as functional.
The nature of data set [9]: Drug uptake in BALB/c nude mouse xenografted with human HCT-116 cells assessed as drug level in lung at 5 mg/kg, iv measured up to 24 hrs by LC-MS/MS analysis. It counts as ADME, organism-based. To be noted: in vivo. In outline: as §1
Data set [10] in a line: MRT (0 to infinity) in Sprague-Dawley rat assessed as docetaxel level at 5 mg/kg, iv measured up to 72 hrs by LC-MS/MS analysis. The data set is classed as ADME, organism-based. The settings on record: in vivo. In outline:
as §2

A short description of data set [11]: Toxicity in BALB/c nude mouse xenografted with human HCT-116 cells assessed as disordered myocardial fiber in heart at 11.73 mg/kg, ip administered once for every 7 days for 14 days by H and E staining based assay. The data set is classed as organism-based. The settings on record: in vivo, 336 h, time 14 day. In outline: (§5)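 At the end of the 14-day ip xenograft study (HCT116, BALB/c nude), heart and liver were collected from vehicle and molar-equivalent dose groups. Tissues fixed in 10% formalin in PBS and stained with H&E. Liver examined at 400×, heart at 100×.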

The test system of data set [12] is HCT-116. Nature of the data set: Antitumour activity against human HCT-116 cells xenografted in ip dosed BALB/c nude mouse assessed as tumour growth inhibition administered once for every 7 days for 14 days. It counts as functional, organism-based. The settings on record: time 14.0 day. In outline:
(§6)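 Male BALB/c nude mice received s.c. HCT116 cells (2 × 10^6 in 0.2 mL PBS). Once tumours reached 100-200 mm3, mice were randomized into groups of six. Dosing was ip, 0.1 mL/10 g, once every 7 days, in DMSO 0.5%/castor oil 5%/ethanol 5%/saline 89.5%; vehicle controls got solvent. Caliper volume V = L×W²×0.52 read every 2-3 days. Tumours excised and weighed on day 14.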

Data set [13] can be described thus: Toxicity in BALB/c nude mouse xenografted with human HCT-116 cells assessed as concentrated nucleus in liver at 11.73 mg/kg, ip administered once for every 7 days for 14 days by H and E staining based assay. The data set is classed as organism-based. To be noted: in vivo, 336 h, time 14 day. Summed up: as §5
Data set [14] in a line: Apparent clearance in Sprague-Dawley rat at 5 mg/kg, iv measured up to 72 hrs by LC-MS/MS analysis. The data set is classed as ADME, organism-based. The settings on record: Sprague-Dawley, in vivo, read-out: CL(app) (converted). In outline:
as §2

Data set [15] relates to HCT-116. Kind of data set: Antitumour activity against human HCT-116 cells xenografted in BALB/c nude mouse assessed as tumour growth inhibition at 23.4 mg/kg, ip administered once for every 7 days for 14 days relative to control. The data set is classed as functional. To be noted: HCT-116, ip, 336 h, time 14 day, read-out: TGI. In outline: as §6
Data set [16] is described as follows: Half life of compound in PBS buffer at pH 7.4 at 50 ug/ml up to 72 hrs by RP-HPLC analysis. The data set is classed as physicochemical. To be noted: dose 50 µg/ml.
The subject of data set [17] is HCT-116. Kind of data set: Antitumour activity against human HCT-116 cells xenografted in BALB/c nude mouse assessed as tumour growth inhibition at 5.85 mg/kg, ip administered once for every 7 days for 14 days relative to control. The settings on record: HCT-116, ip, 336 h, time 14 day, read-out: TGI. The data set is classed as functional. In outline:
as §6

Data set [18] is described as follows: Apparent clearance in Sprague-Dawley rat assessed as docetaxel level at 5 mg/kg, iv measured up to 72 hrs by LC-MS/MS analysis. The settings on record: in vivo. The data set is classed as ADME, organism-based. In outline:
as §2

Data set [19] can be described thus: Toxicity in BALB/c nude mouse xenografted with human HCT-116 cells assessed as reduction in body weight at 11.7 mg/kg, ip administered once for every 7 days for 14 days relative to control. The data set is classed as organism-based. Details: scale not given: the % may be the effect or the level left. The settings on record: in vivo, 336 h, time 14 day. In outline: as §4

Data set [20] in a line: Toxicity in ip dosed Kunming mouse measured for 14 days. The data set is classed as organism-based. The settings on record: in vivo, time 14 day. In outline:
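Healthy Kunming mice of both sexes, 20 ± 2 g, randomised into 5 groups of 10 matched for weight and size. Compound given once intraperitoneally at 400, 300, 250 or 150 mg/kg in formulation solvent (0.5% DMSO, 5% castor oil, 5% ethanol, 89.5% saline), 0.1 mL per 10 g; vehicle controls received solvent. Deaths recorded daily for 14 days; LD50 by Bliss method.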

Residues, ends and D or L forms follow the SMILES beside them. *: point of attachment. X1 = CC(=O)O[C@@]12CO[C@@H]1C[C@H](O)[C@@]1(C)C(=O)[C@H](O)C3=C(C)[C@@H](OC(=O)[C@H](OC(=O)OCc4ccc(N*)cc4)[C@@H](NC(=O)OC(C)(C)C)c4ccccc4)C[C@@](O)([C@@H](OC(=O)c4ccccc4)[C@H]21)C3(C)C

As for `CC[C@H](C)[C@H](NC(=O)CNC(=O)[C@H](CCC(N)=O)NC(=O)[C@@H]1CCCN1C(=O)CNC(C)=O)C(=O)N[C@@H](C)C(=O)N[C@@H](CCSC)C(=O)N[C@@H](CCC(N)=O)C(=O)N[C@@H](CC(C)C)C(=O)Nc1ccc(COC(=O)O[C@@H](C(=O)O[C@H]2C[C@@]3(O)[C@@H](OC(=O)c4ccccc4)[C@@H]4[C@]5(OC(C)=O)CO[C@@H]5C[C@H](O)[C@@]4(C)C(=O)[C@H](O)C(=C2C)C3(C)C)[C@@H](NC(=O)OC(C)(C)C)c2ccccc2)cc1` (Ac-GPQGIAMQL-X1), the Drug uptake result in [1] and in data set [9] was “Active” each time. Also, in [2], the MRT inf came out at 11.6 h. Besides, the IC50 was 0.03 µM in [3] and 137 µM in data set [6]. The Activity is 12.2% in data set [4]; 4.9% in data set [5]; “Non-Toxic” in data set [11]; “Non-Toxic” in data set [13]; 8.5% in [19]. The same compound displayed an AUC(0-inf) in data set [7] of 9240 ng·h/mL. The “Ratio IC50” value in data set [8] is on record as 9. In addition, the MRT in data set [10] is 9.04 h. Further, the TGI result in data set [12] was “Dose-dependent effect”. Moreover, in data set [14], the clearance is 9.33 mL/min/kg. Also, in data set [15], the inhibition in vivo at 23.4 mg/kg is 56.1%. The half-life at 50 ug/ml in data set [16] was over 72 h. The inhibition in vivo at 5.85 mg/kg in data set [17] was determined as 28.8%. Moreover, in [18], the “CL(app)” value amounted to 316.3 mL/min/kg. Further, the LD50 at 336 h in data set [20] was found to be 245 mg/kg.
